Calls of active or inactive are those of the source. The rule behind the calls is not given here.
Assays:
HCC1806 [1] = assay: Cytotoxicity against human HCC1806 cells assessed as reduction in cell viability incubated for 3 days by cell-titer-Glo reagent based assay; format: functional; settings: for IC50: HCC1806, 72 h
Procedure, shortened: (§1)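 Viability by CellTiter-Glo (ATP read-out). Cells plated at 3 × 10³/well in 384-well format overnight, then exposed to compound over a range (0.125–20 µM for initial series) for 3 d in RPMI 1640 with 10% FBS at 37°C, 5% CO₂. IC₅₀ fitted from dose–response curve.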

HCC38 = assay: Cytotoxicity against human HCC38 cells assessed as reduction in cell viability incubated for 3 days by cell-titer-Glo reagent based assay; format: functional; settings: HCC38, 72 h; procedure, shortened: as §1
HCC1143 = assay: Cytotoxicity against human HCC1143 cells assessed as reduction in cell viability incubated for 3 days by cell-titer-Glo reagent based assay; format: functional; settings: HCC1143, 72 h; procedure, shortened: as §1
HCC1806 [2] = assay: Increase in XBP1 mRNA splicing in human HCC1806 cells at 10 uM incubated for 4 hrs by RT-PCR method (reference value: 11%); format: functional
Procedure, shortened: (§2)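 HCC-1806 cells given 10 µM compound or tunicamycin 1 µg/mL over a time course; XBP1 RT-PCR products resolved on agarose gel, GAPDH internal control. Spliced fraction by densitometry as XBP1s/(XBP1s+XBP1u) × 100%; 3 experiments.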

MCF7 = assay: Cytotoxicity against human MCF7 cells assessed as reduction in cell viability incubated for 3 days by cell-titer-Glo reagent based assay; format: functional
Procedure, shortened: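 HCC-1806 and MCF7 cells exposed to compound for 3 d, viability read by CellTiter-Glo kit; means of 4 replicate wells, representative of 3 independent experiments.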

HCC1806 [3] = assay: Increase in CHOP mRNA expression in human HCC1806 cells at 10 uM by qRT-PCR method; format: functional, cell-based; settings: TDE = time-dependent effect
Procedure, shortened: (§3)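 HCC-1806 cells (4 × 10⁵/well) exposed to 10 µM over a time course; CHOP mRNA by qRT-PCR after TRIzol extraction and reverse transcription of 2 µg RNA. Means of 4 replicate wells, 3 experiments, t-test vs 0 h.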

HCC1806 [4] = assay: Increase in cleaved caspase-4 protein expression in human HCC1806 cells at 10 uM incubated for 8 to 24 hrs by Western blotting method; format: functional, cell-based
Procedure, shortened: (§4)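 HCC-1806 cells (8 × 10⁵ per 60-mm dish) treated with 10 µM for the indicated times, lysed in buffer with EDTA and phosphatase inhibitors; 20 µg protein on 7% SDS-PAGE, PVDF transfer, primary then HRP secondary antibodies (1:3000). α-Tubulin loading control; representative of 3 experiments.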

HCC1806 [5] = assay: Increase in XBP1 mRNA splicing in human HCC1806 cells at 10 uM incubated for 2 hrs by RT-PCR method (reference value: 11%); format: functional; procedure, shortened: as §2
HCC1806 [6] = assay: Increase in ATF4 protein in human HCC1806 cells at 10 uM incubated for 2 to 8 hrs by Western blotting method; format: functional, cell-based; procedure, shortened: as §4
HCC1806 [7] = assay: Reduction in ATF4 protein in human HCC1806 cells at 10 uM incubated for 2 to 8 hrs by Western blotting method; format: functional, cell-based; procedure, shortened: as §4
HCC1806 [8] = assay: Cytotoxicity against human HCC1806 cells assessed as reduction in cell viability at 5 uM incubated for 48 hrs in presence of control siRNA by cell-titer-Glo reagent based assay; format: functional
Procedure, shortened: (§5)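 HCC-1806 cells in serum-free RPMI transfected with 20 nM CHOP or scrambled siRNA by lipofection; after 6 h medium replaced with 10% FBS RPMI and compound (5 µM) or DMSO added for 48 h in 96-well format. Viability by CellTiter-Glo; 3 independent experiments, Student's t-test vs DMSO.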

HCC1806 [9] = assay: Increase in CHOP mRNA expression in human HCC1806 cells incubated for 8 hrs by qRT-PCR method relative to control; format: functional
Procedure, shortened: (§6)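 HCC-1806 cells (4 × 10⁵/well, 6-well) treated at a series of concentrations for 8 h; total RNA by TRIzol, 2 µg reverse transcribed, CHOP mRNA by qRT-PCR. Means of 4 replicate wells, 3 experiments, t-test vs DMSO.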

HCC1806 [10] = assay: Increase in CHOP mRNA expression in human HCC1806 cells incubated for 8 hrs by qRT-PCR method; format: functional, cell-based; procedure, shortened: as §6
HCC1806 [11] = assay: Increase in CHOP mRNA expression in human HCC1806 cells at 5 uM in presence of CHOP siRNA incubated for 48 hrs by qRT-PCR method; format: functional, cell-based
Procedure, shortened: (§7)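 HCC-1806 cells transfected with CHOP or scrambled siRNA; 6 h later treated with 5 µM compound or DMSO for 48 h. CHOP mRNA by RT-PCR with GAPDH as internal control; 3 independent experiments.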

HCC1806 [12] = assay: Increase in CHOP mRNA expression in human HCC1806 cells at 5 uM in presence of control siRNA incubated for 48 hrs by qRT-PCR method; format: functional, cell-based; procedure, shortened: as §7
HCC1806 [13] = assay: Induction of apoptosis in human HCC1806 cells assessed as reduction in cell number at 10 uM incubated for 24 hrs by live-cell phase-contrast microscopy; format: functional, cell-based
Procedure, shortened: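 Near-confluent HCC-1806 cultures treated with 10 µM compound or DMSO for 24 h, then imaged by live-cell phase-contrast microscopy at 10× magnification.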

HCC1806 [14] = assay: Increase in Bim mRNA expression in human HCC1806 cells at 10 uM by RT-PCR method; format: functional, cell-based; settings: TDE = time-dependent effect
Procedure, shortened: (§8)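 HCC-1806 cells treated with 10 µM over a time course; ATF4, GADD34 or Bim mRNA by qRT-PCR. Means of 4 replicate wells, representative of 3 experiments, Student's t-test vs DMSO-treated cells.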

HCC1806 [15] = assay: Increase in XBP1 mRNA splicing in human HCC1806 cells at 10 uM incubated for 8 hrs by RT-PCR method (reference value: 11%); format: functional; procedure, shortened: as §2
HCC1806 [16] = assay: Increase in ATF4 mRNA expression in human HCC1806 cells at 10 uM incubated for 2 to 8 hrs by qRT-PCR method; format: functional, cell-based; procedure, shortened: as §8
HCC1806 [17] = assay: Increase in CHOP mRNA expression in human HCC1806 cells at 10 uM by qRT-PCR method relative to control; format: functional; procedure, shortened: as §3
HCC1806 [18] = assay: Increase in eIF2alpha phosphorylation in human HCC1806 cells at 10 uM incubated for 1 to 24 hrs by Western blotting method; format: functional, cell-based; procedure, shortened: as §4
HEK-293T [19] = assay: Increase in ERSE-mediated luciferase expression in HEK293T cells stably transfected with ERSE-luciferase gene at 10 uM incubated for 24 hrs by luciferase reporter gene assay; format: functional, cell-based; settings: Homo sapiens
Procedure, shortened: (§9)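 HEK293T cells stably carrying CHOP-, ERSE- or UPRE-luciferase reporters plated 7 × 10³/well in 384-well plates, after 16 h given compound (10 µM), tunicamycin 1 µg/mL or DMSO for 24 h; luciferase by Bright-Glo. Means of 4 replicate wells, representative of 3 experiments.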

HCC1806 [20] = assay: Reduction in eIF2alpha phosphorylation in human HCC1806 cells at 10 uM incubated for 1 to 24 hrs by Western blotting method; format: functional, cell-based; procedure, shortened: as §4
HEK-293T [21] = assay: Increase in UPRE-mediated luciferase expression in HEK293T cells stably transfected with UPRE-luciferase gene at 10 uM incubated for 24 hrs by luciferase reporter gene assay relative to control; format: functional, Homo sapiens; procedure, shortened: as §9
HCC1806 [22] = assay: Induction of apoptosis in human HCC1806 cells assessed as increase in caspase-3 cleavage at 10 uM incubated for 8 and 24 hrs by Western blotting method; format: functional, cell-based; procedure, shortened: as §4
HCC1806 [23] = assay: Increase in GADD34 mRNA expression in human HCC1806 cells at 10 uM incubated for 2 to 24 hrs by qRT-PCR method; format: functional, cell-based; settings: TDE = time-dependent effect; procedure, shortened: as §8
HCC1806 [24] = assay: Increase in CHOP protein expression in human HCC1806 cells at 10 uM incubated for 2 and 24 hrs by Western blotting method; format: functional, cell-based; settings: in the assay text read “4 and 24 hrs” for “2 and 24 hrs”; procedure, shortened: as §4
HCC1806 [25] = assay: Cytotoxicity against human HCC1806 cells assessed as reduction in cell viability at 5 uM incubated for 48 hrs in presence of CHOP siRNA by cell-titer-Glo reagent based assay; format: functional; procedure, shortened: as §5
HCC1806 [26] = assay: Reduction in Bcl-2 protein expression in human HCC1806 cells at 10 uM incubated for 2 to 24 hrs by Western blotting method; format: functional, cell-based; procedure, shortened: as §4
HCC1806 [27] = assay: Increase in XBP1 mRNA splicing in human HCC1806 cells at 10 uM incubated for 24 hrs by RT-PCR method (reference value: 11%); format: functional; procedure, shortened: as §2

CC1CCN(c2ccc(NC(=O)c3ccco3)cc2)CC1
IC50 (HCC1806 [1]): > 40 µM

Cc1cccc(NC(=O)c2ccc([N+](=O)[O-])o2)c1C
IC50 (HCC1806 [1]): 9.7 µM

Cc1cc(NC(=O)c2ccc([N+](=O)[O-])o2)c(C)cc1I
IC50 (HCC1806 [1]): 3 µM

O=C(Nc1cc(Cl)ccc1Cl)c1ccc([N+](=O)[O-])o1
IC50 (HCC1806 [1]): 8.6 µM

O=C(Nc1ccc(N2CCOCC2)c(Cl)c1)c1ccc([N+](=O)[O-])o1
IC50 (HCC38): 2 µM
IC50 (HCC1806 [1]): 2.6 µM
IC50 (HCC1143): 2.5 µM

O=C(Nc1ccc(Cl)cc1)c1ccc([N+](=O)[O-])o1
IC50 (HCC1806 [1]): 5.1 µM

O=C(Nc1ccc(N2CCOCC2)cc1)c1ccc([N+](=O)[O-])o1
IC50 (HCC38): 3.1 µM
IC50 (HCC1806 [1]): 1.5 µM
IC50 (HCC1143): 2.3 µM

O=C(Nc1ccc(N2CCCCC2)c(Cl)c1)c1ccc([N+](=O)[O-])o1
IC50 (HCC38): 3.8 µM
IC50 (HCC1806 [1]): 3.5 µM
IC50 (HCC1143): 4.5 µM

CCc1cc(I)ccc1NC(=O)c1ccc([N+](=O)[O-])o1
IC50 (HCC1806 [1]): 5.5 µM

CC1CCN(c2ccc(NC(=O)c3ccc([N+](=O)[O-])o3)cc2)CC1
Activity (HCC1806 [2]): 16.4%
Activity (MCF7): Dose-dependent effect
Activity (HCC1806 [3]): tde
Activity (HCC1806 [4]): Active
Activity (HCC1806 [5]): 19.6%
Activity (HCC1806 [6]): Active
Activity (HCC1806 [7]): Active
Activity (HCC1806 [8]): Active
fold change (FC) (HCC1806 [9]): 9
Activity (HCC1806 [10]): Dose-dependent effect
Activity (HCC1806 [11]): Active
Activity (HCC1806 [12]): Active
IC50 (HCC38): 2.5 µM
Activity (HCC1806 [13]): Active
Activity (HCC1806 [14]): tde
Activity (HCC1806 [15]): 14.2%
Activity (HCC1806 [16]): Active
Activity (HCC1806 [1]): Dose-dependent effect
IC50 (HCC1806 [1]): 2.8 µM
fold change (FC) (HCC1806 [17]): 9
Activity (HCC1806 [18]): Active
IC50 (HCC1143): 2.1 µM
Activity (HEK-293T [19]): inactive
Activity (HCC1806 [20]): Active
fold change (FC) (HEK-293T [21]): < 2
Activity (HCC1806 [22]): Active
Activity (HCC1806 [23]): tde
Activity (HCC1806 [24]): Active
Activity (HCC1806 [25]): inactive
Activity (HCC1806 [26]): Active
Activity (HCC1806 [27]): 15.3%

O=C(Nc1cc(C(F)(F)F)ccc1Cl)c1ccc([N+](=O)[O-])o1
IC50 (HCC1806 [1]): 5.1 µM
